# Screening results as filed in PubChem BioAssay.
# The full list was thinned out, with hits kept by preference.
# T cruzi growth-1: inhibitors of T. cruzi proliferation; 77,000 compounds, 5.9% hits; T. cruzi beta-gal in NIH3T3, GalScreen luminescence, 90 h; inhibition, % at 8.34 µM;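 active = mean inhibition above about 93%, with at least 55% of replicates each passing it, limit read from the data, passing the limit was not always enough; inconclusive = only one of those two conditions holds; inactive = neither condition holds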
# GASC1 inh: KDM4C (human) demethylase inhibition; GST-KDM4C 2-372, H3K9me3 peptide, LANCE TR-FRET; inhibition, % at 12.5 µM; Q9H3R0; 96,000 compounds, 0.15% hits;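 active = mean replicate inhibition above about 25%, with at least 55% of replicates also reaching it, limit read from the data, passing the limit was not always enough; inconclusive = only one of those two conditions met; inactive = neither condition met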
#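 Assay system: GST-GASC-1 enzyme fragment 2-372 | Amount: 10 nM enzyme | Medium: HEPES buffer, pH 7.5, plus ascorbate | Reagent: H3K9me3 peptide substrate, Fe(II), 2-oxoglutarate | Doses: Single-point compound screen | Incubation: 30 min demethylation and 1 h detection at room temperature | Measured by: LANCE TR-FRET, excitation 340 nm, emissions 618 and 671 nm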
# IDH1 mut inh: blocks human IDH1 R132H reductase activity | AID 624101 | 70,000 compounds, 0.18% hits | diaphorase/resazurin fluorescence, 60 min | O75874 | inhibition, % at 10 µM; in the data active = inhibition above about 34%; inconclusive = no clear call, values can overlap the other calls; inactive = below about 11%;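 also: 0% = DMSO and 100% = no enzyme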
# Target sequence (O75874 whole entry R132H): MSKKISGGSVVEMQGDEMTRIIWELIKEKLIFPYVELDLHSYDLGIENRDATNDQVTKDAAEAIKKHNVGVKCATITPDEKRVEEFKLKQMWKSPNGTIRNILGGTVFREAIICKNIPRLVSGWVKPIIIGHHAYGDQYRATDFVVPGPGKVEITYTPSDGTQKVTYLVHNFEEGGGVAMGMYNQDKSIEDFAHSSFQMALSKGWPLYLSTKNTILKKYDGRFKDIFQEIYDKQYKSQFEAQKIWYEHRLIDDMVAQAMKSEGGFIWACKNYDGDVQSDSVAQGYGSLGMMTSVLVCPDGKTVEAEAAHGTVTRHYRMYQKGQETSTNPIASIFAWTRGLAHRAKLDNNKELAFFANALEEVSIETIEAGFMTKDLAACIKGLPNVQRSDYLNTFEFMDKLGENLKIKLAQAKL
# T cruzi growth-2: Trypanosoma cruzi proliferation inhibition; shares compounds with T cruzi growth-1; AID 651739; T. cruzi beta-gal in NIH3T3, GalScreen luminescence, 90 h; inhibition, % at 8.35 µM; 5,600 compounds, 72% hits;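 active = mean replicate inhibition above about 95% and at least 55% of replicates individually reaching it, limit read from the data; inconclusive = only one of the two criteria is met; inactive = neither criterion is met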
# T cruzi growth-3: inhibitors of T. cruzi proliferation; shares compounds with T cruzi growth-1; T. cruzi beta-gal in NIH3T3, GalScreen luminescence, 90 h; inhibition, % at 2.09 µM; 5,600 compounds, 21% hits; AID 651740;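 active = mean inhibition above about 95%, with at least 55% of replicates also reaching it, limit read from the data; inconclusive = meets just one of the two conditions; inactive = meets neither condition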;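 also: plate controls were neutral control median for no effect and positive control median for full effect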
# NIH3T3 tox: NIH/3T3 (mouse) viability loss; shares compounds with T cruzi growth-1; NIH/3T3 viability, CellTiter-Glo ATP luminescence, 90 h; cytotoxicity (signal decrease), % at 8.35 µM; 5,600 compounds, 14% hits;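 active = mean signal decrease across replicates above about 35% based on untreated-well scatter, with enough replicates individually passing, limit read from the data; inconclusive = no rule stated though some were filed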;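 also: 0% = median of neutral control wells and 100% = median of positive control wells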
# NIH3T3 tox 2: NIH/3T3 (mouse) viability loss | shares compounds with T cruzi growth-1 | inhibition, % at 24.9 µM | NIH/3T3 viability, CellTiter-Glo ATP luminescence, 90 h | 5,600 compounds, 56% hits | AID 651744;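 active = mean loss of cell viability signal at or above a set limit, and enough replicates individually reaching it; inconclusive = meets only the mean limit or only the replicate share; inactive = meets neither condition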;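 also: 0% = median of neutral control wells and 100% = median of positive control wells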
# * = called active by the depositor; u = inconclusive; x = no result given.
SMILES,T cruzi growth-1,GASC1 inh,IDH1 mut inh,T cruzi growth-2,T cruzi growth-3,NIH3T3 tox,NIH3T3 tox 2
COc1ccc(S(=O)(=O)N(C)C[C@@H]2Oc3cc(C#CC4CC4)ccc3S(=O)(=O)N([C@@H](C)CO)C[C@@H]2C)cc1,109.8*,0.4,x,103.8*,100.9*,-19.2,26.9*
C[C@@H]1CN([C@H](C)CO)S(=O)(=O)c2ccc(C#CC3CCCC3)cc2O[C@H]1CN(C)S(C)(=O)=O,43.2,-1.1,-6.3,x,x,x,x
C[C@@H]1CN([C@H](C)CO)S(=O)(=O)c2ccc(C#CC3CC3)cc2O[C@@H]1CN(C)C(=O)Cc1ccncc1,u,-0.9,x,102.5*,68.0,16.7,15.7
COc1ccc(CN(C)C[C@H]2Oc3ccc(NC(=O)Nc4cccc5ccccc45)cc3C(=O)N([C@@H](C)CO)C[C@@H]2C)cc1,17.1,0.9,0.3,x,x,x,x
N#Cc1cccc(-c2ccc3c(c2)[C@@H]2[C@@H](CCN2S(=O)(=O)c2ccc(F)cc2)[C@H](CO)N3)c1,22.1,0.1,x,x,x,x,x
CN(C)C(=O)[C@@H]1[C@@H](CO)[C@@H]2Cn3c(ccc(-c4cccc(F)c4)c3=O)[C@H]1N2CCc1ccccc1,15.6,0.4,x,x,x,x,x
COc1ccc(NC(=O)Nc2ccc3c(c2)[C@H]2C[C@H](CC(=O)NCCc4ccccc4)O[C@H](CO)[C@H]2O3)cc1,148.9*,-1.4,0.7,109.2*,72.7,-19.8,-29.9
C[C@@H]1CN([C@@H](C)CO)C(=O)c2cc(NC(=O)Nc3cccc4ccccc34)ccc2O[C@@H](C)CCCCO[C@H]1CN(C)C,98.8*,-1.1,-14.4,40.4,-47.7,-0.8,-15.4
O=C(c1cccc(F)c1)N1CCCCN2[C@@H](CO)[C@H](c3ccc(-c4ccc(F)cc4)cc3)[C@@H]2C1,105.2*,x,x,103.0*,35.1,32.8,106.4*
COc1ccccc1NC(=O)CSc1nc2ccc([N+](=O)[O-])cc2[nH]1,x,x,0.3,x,x,x,x
CN(C)C(=O)c1ccc(-c2ccc([C@H]3[C@H]4CN(C(=O)C5CCCC5)CCCCN4[C@H]3CO)cc2)cc1,32.1,x,x,x,x,x,x
C[C@H]1CN([C@@H](C)CO)S(=O)(=O)c2ccc(-c3ccncc3)cc2O[C@H]1CN(C)C(=O)Nc1ccc(C(F)(F)F)cc1,73.5,-4.3,3.6,x,x,x,x
COc1ccc(S(=O)(=O)N(C)C[C@H]2Oc3cc(C#CC4CC4)ccc3S(=O)(=O)N([C@H](C)CO)C[C@@H]2C)cc1,105.8*,0.8,x,103.0*,51.6,22.0,49.9*
O=c1cc(Oc2ccc(O)cc2)oc2cc(O[C@@H]3O[C@H](CO[C@@H]4O[C@H](CO)[C@@H](O)[C@H](O)[C@H]4O)[C@@H](O)[C@H](O)[C@H]3O)cc(O)c12,x,x,7.6,x,x,x,x
COc1cc(C(=O)O)cc(OC)c1O,x,x,-3.5,x,x,x,x
N#C[C@H]1[C@H](c2ccc(C#Cc3cccc(F)c3)cc2)[C@@H](CO)N1C(=O)C1CCCC1,98.8*,-0.4,x,94.4,101.7*,4.9,96.0*
O=C(C[C@H]1CC[C@@H]2[C@H](COC[C@@H](O)CN2Cc2cc(F)ccc2F)O1)N[C@@H]1CCN(Cc2ccccc2)C1,79.5,-1.1,x,x,x,x,x
COc1ccc(OC)c(S(=O)(=O)N2CCC(C(=O)Nc3cccc(F)c3)CC2)c1,x,x,0.0,x,x,x,x
Nc1cc(N)nc(SCC(=O)Nc2ccc3ccccc3c2)n1,x,x,0.0,x,x,x,x
COCCNC(=O)c1ccccc1-c1nc(-c2ccc(Cl)cc2)no1,x,x,-0.5,x,x,x,x
O=C(COc1ccccc1C(=O)O)Nc1ccccc1,x,x,-0.3,x,x,x,x
O=C(O)c1ccc(NCCCO)c([N+](=O)[O-])c1,x,x,-0.1,x,x,x,x
CCCC[C@H](O)[C@@H]1CC(OC)=CC(=O)O1,x,x,0.5,x,x,x,x
Cc1ccc(NC(=O)COc2ccc3cc(-c4ccc(Cl)cc4)c(=O)oc3c2)cc1,x,x,0.7,x,x,x,x
COc1ccc(OC)c(C(C)NC(=O)Nc2ccc([N+](=O)[O-])cc2OC)c1 (centres undefined),x,x,-0.2,x,x,x,x
SMILES,T cruzi growth-1,GASC1 inh,IDH1 mut inh,T cruzi growth-2,T cruzi growth-3,NIH3T3 tox,NIH3T3 tox 2
COc1ccc(S(=O)(=O)N(C)C[C@@H]2Oc3ccc(NC(=O)Nc4ccc(C(F)(F)F)cc4)cc3C(=O)N([C@@H](C)CO)C[C@@H]2C)cc1,u,-5.0,0.8,101.6*,57.2,u,45.8*
CC(C)NC(=O)N1[C@H](C#N)[C@@H](c2ccc(C#CC3CCCC3)cc2)[C@@H]1CO,98.5*,-1.6,x,105.6*,69.9,7.4,-20.8
COc1ccc(NC(=O)c2ccccc2NC(=O)COc2ccc(Cl)cc2)cc1,x,x,0.1,x,x,x,x
COc1cccc(-c2ccc([C@@H]3[C@@H](C#N)N(C(=O)Cc4ccncc4)[C@@H]3CO)cc2)c1,74.9,-7.2,x,x,x,x,x
C[C@H]1CN([C@@H](C)CO)S(=O)(=O)c2ccc(C#CC3CCCC3)cc2O[C@@H]1CN(C)C,99.9*,0.5,-1.0,104.7*,52.6,-4.1,103.9*
C[C@@H]1CN([C@@H](C)CO)S(=O)(=O)c2ccc(-c3ccccc3)cc2O[C@@H]1CN(C)C(=O)c1ccc2c(c1)OCO2,x,6.2,0.1,x,x,x,x
COc1ccc(CN(C)C[C@H]2OCCCC[C@H](C)Oc3ccc(NC(=O)C4CCCCC4)cc3C(=O)N([C@@H](C)CO)C[C@@H]2C)cc1,104.4*,2.2,-0.9,106.7*,46.3,-17.6,68.6*
O=C1CC(O)[C@H]2[C@@H]3N1c1ccccc1[C@@]31CCN3C/C(=C/CO)[C@@H]2C[C@H]31 (some centres undefined),x,x,0.4,x,x,x,x
COc1ccc(NC(=O)Nc2ccc3c(c2)C(=O)N([C@@H](C)CO)C[C@@H](C)[C@H](CN(C)Cc2ccc(C(F)(F)F)cc2)O3)cc1,111.2*,-0.8,2.6,103.7*,-7.1,u,96.9*
CCN(CC(=O)Nc1ccc(C(N)=O)cc1)S(=O)(=O)c1ccc(F)cc1,x,x,0.0,x,x,x,x
COc1ccc(C)cc1NC(=O)CSc1nc2ccccc2c(=O)n1-c1ccc(Cl)cc1,x,x,-0.2,x,x,x,x
O=C(C[C@@H]1C[C@@H]2c3cc(NC(=O)Nc4ccccc4)ccc3O[C@@H]2[C@H](CO)O1)NCC1CC1,101.5*,-0.2,0.2,-32.2,-7.1,-31.1,-13.1
